From ChEMBL document CHEMBL1121524, “Studies of hypolipidemic agents. 1. Synthesis and hypolipidemic activities of alkoxycinnamic acid derivatives” (1980)

Legend:
[1] = organism: Rattus norvegicus; experiment: Tested for the hypolipidemic activity, expressed as percent decrease in Triglyceride in rat, at dosage of 100 mg for 5 days by Ryan and Rasho method; type: functional
In short: (§1)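 Male Sprague-Dawley rats, 4 weeks old, kept on CE-2 chow for at least 1 week, then grouped (generally five per group). Compound was mixed into CE-2 powder and fed ad libitum for the stated period; controls received plain CE-2 powder. Diet level is given as mg/100 g (mg%), about equal to mg/kg/day. Total serum triglyceride was measured by the Ryan and Rasho method and reported as percent depression versus control group mean. Significance was p < 0.05.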

[2] = organism: Rattus norvegicus; experiment: Tested for the hypolipidemic activity, expressed as percent decrease in serum cholesterol in rat, at dosage of 100 mg for 5 days by Zak et al method; type: functional
In short: as §1, with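 “cholesterol” for “triglyceride”, “Zak et al.” for “Ryan and Rasho”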

[3] = organism: Rattus norvegicus; experiment: Tested for the hypolipidemic activity, expressed as percent decrease in Triglyceride in rat, at dosage of 30 mg for 7 days by Ryan and Rasho method; type: functional; in short: as §1
[4] = organism: Rattus norvegicus; experiment: Tested for the hypolipidemic activity, expressed as percent decrease in serum cholesterol in rat, at dosage of 30 mg for 7 days by Zak et al method; type: functional
In short: as §1, with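 “cholesterol” for “triglyceride”, “Zak et al.” for “Ryan and Rasho”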

[5] = organism: Rattus norvegicus; experiment: tested for the hypolipidemic activity, expressed as percent decrease in Triglyceride in rat, at dosage of 75.8 mg for 7 days by Ryan and Rasho method; type: functional; in short: as §1
[6] = organism: Rattus norvegicus; experiment: Tested for the hypolipidemic activity, expressed as percent decrease in serum cholesterol in rat, at dosage of 75.8 mg for 7 days by Zak et al method; type: functional
In short: as §1, with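 “cholesterol” for “triglyceride”, “Zak et al.” for “Ryan and Rasho”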

[7] = organism: Rattus norvegicus; experiment: Hypolipidemic activity expressed as percentage decrease in triglyceride in rat, at dosage of 50 mg for 7 days; type: functional; in short: as §1
[8] = system: Rattus norvegicus; experiment: In vivo hypolipidemic activity, expressed as percent decrease in serum cholesterol in rat, at dosage of 20 mg for 7 days.; type: functional
In short: as §1, with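 “cholesterol” for “triglyceride”, “Zak et al.” for “Ryan and Rasho”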

[9] = organism: Rattus norvegicus; experiment: Tested for the hypolipidemic activity, expressed as percent decrease in serum cholesterol in rat, at dosage of 50 mg for 7 days; type: functional
In short: as §1, with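 “cholesterol” for “triglyceride”, “Zak et al.” for “Ryan and Rasho”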

[10] = system: Rattus norvegicus; experiment: tested for the hypolipidemic activity, expressed as percent decrease in Triglyceride in rat, at dosage of 20 mg/kg 0 mg for 7 days by Ryan and Rasho method
[11] = organism: Rattus norvegicus; experiment: tested for the hypolipidemic activity, expressed as percent decrease in Triglyceride in rat, at dosage of 20 mg for 7 days by Ryan and Rasho method; type: functional; in short: as §1
[12] = organism: Rattus norvegicus; experiment: tested for the hypolipidemic activity, expressed as percent decrease in serum cholesterol in rat, at dosage of 10 mg for 7 days by Zak et al method; type: functional
In short: as §1, with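 “cholesterol” for “triglyceride”, “Zak et al.” for “Ryan and Rasho”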

[13] = organism: Rattus norvegicus; experiment: tested for the hypolipidemic activity, expressed as percent decrease in Triglyceride in rat, at dosage of 10 mg for 7 days by Ryan and Rasho method; type: functional; in short: as §1
[14] = organism: Rattus norvegicus; experiment: Tested for the hypolipidemic activity, expressed as percent decrease in serum cholesterol in rat, at dosage of 20 mg for 7 days by Zak et al method; type: functional
In short: as §1, with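 “cholesterol” for “triglyceride”, “Zak et al.” for “Ryan and Rasho”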

[15] = organism: Rattus norvegicus; experiment: Tested for the hypolipidemic activity, expressed as percent decrease in Triglyceride in rat, at dosage of 102 mg for 7 days by Ryan and Rasho method; type: functional; in short: as §1
[16] = organism: Rattus norvegicus; experiment: Tested for the hypolipidemic activity, expressed as percent decrease in serum cholesterol in rat, at dosage of 102 mg for 7 days by Zak et al method; type: functional
In short: as §1, with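 “cholesterol” for “triglyceride”, “Zak et al.” for “Ryan and Rasho”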

## C=C(C)C(=O)OCCOC(=O)/C=C/c1ccc(OCCCCCCC/C=C/CCCCCCCCC)cc1
[1]
  Decrease: 21%
[2]
  Decrease: -13%

## C=CCOc1ccc(/C=C/C(=O)O)cc1
[3]
  Decrease: -16%
[4]
  Decrease: 0%

## CCCCCCCCCCCCCCCC(=O)OCC(O)COC(=O)/C(C)=C/c1ccc(OCCCCCCCCCCCCCC)cc1 (stereo not drawn)
[5]
  Decrease: -19%
[6]
  Decrease: 3%

## CCCCCCCCCCCCCCCCOc1ccc(/C=C/C(=O)OCCCl)cc1
[7]
  Decrease: 43%
[8]
  Decrease: 17%
[9]
  Decrease: -4%
[10]
  Decrease: 17%

## CCCCCCCCCCCCOc1ccc(/C=C(\C)C(=O)O)cc1
[7]
  Decrease: 31%
[11]
  Decrease: 32%
[12]
  Decrease: 14%
[13]
  Decrease: 13%
[14]
  Decrease: 7%
[9]
  Decrease: 17%

## CCCCCCCCCCCCCCCC(=O)OCC(COC(=O)/C(C)=C/c1ccc(OCCCCCCCCCCCCCC)cc1)OC(=O)CCCCCCCCCCCCCCC (stereo not drawn)
[15]
  Decrease: 5%
[16]
  Decrease: 18%
